Results: ChEMBL document CHEMBL2157900, “Design, synthesis and in vitro activities on anti-platelet aggregation of 4-methoxybenzene-1,3-isophthalamides” (Bioorg Med Chem Lett, 2012)

System: not listed separately
Test: Antiplatelet activity against rat platelet rich plasma assessed as inhibition of ADP-induced platelet aggregation after 2 mins by Born test method
Type: functional
Method in brief: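 Rat blood was collected into 3.8% sodium citrate (1:9, v/v). Platelet-rich plasma was obtained by centrifugation at room temperature for 10 min (500–800 rpm). Platelet-poor plasma, made by spinning PRP at room temperature for 15 min (3000 rpm), set zero. Compound was incubated with PRP for 2 min, then aggregation was stimulated with ADP and read on an aggregometer. Results are given as percentage inhibition and IC50.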

Compound | IC50
COc1ccc(C(=O)Nc2ccccc2Br)cc1C(=O)Nc1ccccc1Br | 660 nM
COc1ccc(C(=O)Nc2ccccc2I)cc1C(=O)Nc1ccccc1I | 300 nM
COc1ccc(C(=O)Nc2ccccc2Cc2ccccc2)cc1C(=O)Nc1ccccc1Cc1ccccc1 | 20 nM
COc1ccc(C(=O)Nc2ccccc2CC#N)cc1C(=O)Nc1ccccc1CC#N | 590 nM
COc1cccc(NC(=O)c2ccc(OC)c(C(=O)Nc3cccc(OC)c3)c2)c1 | 490 nM
CCOc1cccc(NC(=O)c2ccc(OC)c(C(=O)Nc3cccc(OCC)c3)c2)c1 | 810 nM
COc1ccc(C(=O)NCc2ccccc2)cc1C(=O)NCc1ccccc1 | 580 nM
COc1ccc(C(=O)NCCc2ccccc2)cc1C(=O)NCCc1ccccc1 | 240 nM
COc1ccc(C(=O)NCc2cccnc2)cc1C(=O)NCc1cccnc1 [PICOTAMIDE] | 760 nM

Results, then the compound that gave them:

IC50 | Compound
860 nM | COc1ccc(C(=O)Nc2ccccc2F)cc1C(=O)Nc1ccccc1F
600 nM | COc1ccc(C(=O)Nc2ccc(F)cc2)cc1C(=O)Nc1ccc(F)cc1
510 nM | COc1ccc(C(=O)Nc2ccc(Br)cc2)cc1C(=O)Nc1ccc(Br)cc1
490 nM | COc1ccc(C(=O)Nc2ccc(I)cc2)cc1C(=O)Nc1ccc(I)cc1
750 nM | COc1ccc(C(=O)Nc2ccc([N+](=O)[O-])cc2)cc1C(=O)Nc1ccc([N+](=O)[O-])cc1
640 nM | COc1ccc(C(=O)Nc2ccc(C)cc2)cc1C(=O)Nc1ccc(C)cc1
670 nM | COc1ccc(C(=O)Nc2ccc(C(C)=O)cc2)cc1C(=O)Nc1ccc(C(C)=O)cc1
490 nM | CCCCOc1ccc(NC(=O)c2ccc(OC)c(C(=O)Nc3ccc(OCCCC)cc3)c2)cc1
770 nM | COc1ccc(C(=O)Nc2ccccc2)cc1C(=O)Nc1ccccc1

System: Platelet
Test: Ratio of picotamide IC50 to compound IC50 for rat platelet rich plasma assessed as inhibition of ADP-induced platelet aggregation
Type: functional

Compound | Ratio IC50
COc1ccc(C(=O)Nc2ccccc2Cc2ccccc2)cc1C(=O)Nc1ccccc1Cc1ccccc1 | 10
